DAGLB inhibitor = DAGLB lipase inhibitors, primary screen, biochemical, fluorescence, HTS | Diacylglycerol lipase-beta (Homo sapiens), Q8NCG7 | HEK293T DAGLB membrane lysate, EnzChek fluorogenic substrate | inhibition, % at 5.17 µM | 340,000 compounds, 0.059% hits | AID 504411, 2011; in the data active = inhibition above about 34%;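 also: 0% = enzyme with vehicle and 100% = wells lacking enzyme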
Tn7 DDE FP = inhibitors of Tn7 peptide binding to fibrin DD(E), primary screen, biochemical, fluorescence polarization, human fibrin, Tn7 probe | 370,000 compounds, 0.13% hits | inhibition, % at 8.3 µM | AID 720508, 2013 | FP displacement of FITC-Tn7 peptide from fibrin DD(E); 0% = median of compound wells per plate;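 active = inhibition above the mean of compounds falling within the control limits plus 3 SD of them, cut at about 14% in these data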;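 also: 0% = plate median of compound wells and 100% = 10 µM Aha-Tn7 peptide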
Target sequence (P02675 whole entry, looked up): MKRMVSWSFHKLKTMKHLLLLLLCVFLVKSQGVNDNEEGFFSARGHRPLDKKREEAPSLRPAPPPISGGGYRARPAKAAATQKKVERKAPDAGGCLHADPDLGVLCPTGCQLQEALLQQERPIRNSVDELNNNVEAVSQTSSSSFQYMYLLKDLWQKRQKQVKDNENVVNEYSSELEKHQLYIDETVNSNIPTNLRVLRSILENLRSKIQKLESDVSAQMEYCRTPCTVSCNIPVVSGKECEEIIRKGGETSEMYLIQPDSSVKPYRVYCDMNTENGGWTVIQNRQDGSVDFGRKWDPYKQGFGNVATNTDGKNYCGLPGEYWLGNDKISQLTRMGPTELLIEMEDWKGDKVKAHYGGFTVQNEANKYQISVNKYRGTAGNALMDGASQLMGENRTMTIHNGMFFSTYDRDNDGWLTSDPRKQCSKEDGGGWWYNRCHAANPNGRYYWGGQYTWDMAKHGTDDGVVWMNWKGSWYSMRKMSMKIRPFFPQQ
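Assay system: Human clot-derived fibrin DD(E) complex | Buffer or medium: Tris/NaCl/CaCl2 buffer, pH 7.8 | Repeats: One replicate per compound | Benchmarks: Aha-Tn7 high control | Measure: % inhibition scaled between sample-field median and high-control FP | Schedule: 10 min plus 3 h, room temperature | Signal: Fluorescence polarization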
H9c2 protect = cardioprotection against H2O2-induced cell death, primary screen, uHTS, H9c2 cells, ATPLite luminescence | H9c2 cardiomyocytes, H2O2 injury protection, 2 h | protection from H2O2 cell death, % at 20 µM | 360,000 compounds, 0.63% hits;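 active = compounds giving at least 50% protection of heart cells from peroxide-induced death in the single-dose screen, raw or plate-pattern-corrected value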;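 also: 0% = DMSO wells with peroxide and 100% = DMSO wells without peroxide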
H9c2 TAG inh = inhibitors of triacylglycerol accumulation, primary screen, cell-based, uHTS, fluorescence, H9c2 | H9c2 cells, Nile Red lipid (TAG) fluorescence; cells loaded with 200 µM oleic acid | inhibition, % at 12.5 µM | 230,000 compounds, 0.66% hits | AID 651582, 2012;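 active = pattern-corrected inhibition of lipid staining of at least 50% with the nuclear-stain viability signal not falling by more than 50%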;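 also: 0% = DMSO wells and 100% = triacsin C control wells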
Tn6 DDE FP = inhibitors of Tn6 peptide binding to fibrin DD(E), primary screen, biochemical, fluorescence polarization, human fibrin, Tn6 probe; inhibition, % at 8.3 µM; 370,000 compounds, 0.21% hits; Fibrinogen beta chain (Homo sapiens), P02675; AID 720509, 2013; Fibrin DD(E) TRITC-Tn6 fluorescence polarization displacement;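 active = inhibition above a per-campaign cutoff: mean of compounds within control limits plus 3 SD, cut at about 15% in these data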;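 also: 0% = median of all compound wells on the plate and 100% = blocking peptide control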
MT1-MMP act inh = blockers of MT1-MMP proenzyme processing, primary screen, HT1080 RFP-PRO-GFP cells, GFP/RFP fluorescence; Matrix metalloproteinase-14 (Homo sapiens), P50281; GFP/RFP ratio fluorescence, overnight; percent of plate control window, DMSO zero; GFP/RFP ratio change, % at 20 µM; 360,000 compounds, 0.061% hits;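 active = GFP/RFP ratio change of at least 30% with cell ATP level not reduced by more than half and red fluorescence within 50% of control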
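Assay system: HT1080 cells carrying an RFP-PRO-GFP reporter | Dosing: Single dose of 20 µM compound, 1% DMSO final | Incubation: Cells overnight before dosing, compound overnight, 37 °C, 5% CO2 | Evaluation: GFP/RFP fluorescence ratio | Control set: DMSO and RFP-L50D-GFP cell wells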
* hit, by the source's call; / = no result shown. An excerpt weighted towards active compounds, which were near 1.4% of everything screened.

SMILES	DAGLB inhibitor	Tn7 DDE FP	H9c2 protect	H9c2 TAG inh	Tn6 DDE FP	MT1-MMP act inh
Cn1c(=O)cc(OCC(=O)NCCCN2CCN(c3cccc(Cl)c3)CC2)c2ccccc21	1.8	-3.2	64.4*	8.6	2.0	3.2
C[C@H](CO)N1C[C@H](C)[C@H](CN(C)Cc2ccccc2)Oc2c(NC(=O)Nc3ccc(F)cc3)cccc2C1=O	-2.7	4.5	-6.0	27.8	-0.8	1.9
CCCCSc1nc(SCC(=O)NCc2ccco2)c2c3c(sc2n1)COC(C)(CC)C3 (centres undefined)	-12.7	-2.3	-15.8	/	3.0	-1.9
O=C(OCc1cc(=O)n2ccsc2n1)c1ccc(O)cc1O	-0.9	0.8	63.5*	1.4	7.4	-7.4
CC(=O)c1cccc(NC(=O)C(C)OC(=O)Cc2n[nH]c(=O)c3ccccc23)c1 (centres undefined)	1.2	-2.6	76.6*	-0.1	-7.0	-2.2
C=CCOc1c(OC)cc(/C=N/Nc2cccc(C(=O)O)c2)c(Br)c1Br	2.7	-5.8	-2.1	56.6*	-6.0	-0.4
O=C1CN(C(=O)COc2ccc(Cl)c(Cl)c2)c2ccccc2N1	2.4	1.6	-1.7	7.4	-6.6	-11.9
Cc1cccc(C(=O)NNC(=O)c2ccc(-c3ccccc3)cc2)c1	4.5	-2.3	-7.7	/	-2.5	6.3
CCCC[C@H]1C2CC(OC(=O)NCCCC(=O)OCC)C(C2)[C@H]2CCCCN21 (some centres undefined)	/	0.5	/	/	-0.6	/
CCOCCCNC(=O)c1ccc2nc(-c3ccc(OC)c(OC)c3)c(-c3ccc(OC)c(OC)c3)nc2c1	-1.1	-5.7	50.1*	/	0.1	2.5
CCCc1cc2c(O)ccc(O)c2c(=O)o1	/	-5.6	/	/	-8.3	/
COC(=O)[C@]12C[C@H](CC(=O)N3CCC(c4ccccc4)CC3)C(=O)N(CCc3ccc(OC)c(OC)c3)C1=C[C@H](C1CCCC1)O[C@@H]2C	/	-4.8	/	/	2.4	/
CCCN1C(=O)/C(=C/c2c(N3CCNC(=O)C3CC(=O)OCC)nc3c(C)cccn3c2=O)SC1=S (centres undefined)	-83.7	/	63.4*	-39.8	/	-28.3
CCOc1ccc(N(CC(=O)Nc2ccccc2C)S(=O)(=O)c2c(C)noc2C)cc1	-4.1	-3.8	3.4	70.5*	-4.6	7.1
COc1ccc(N(CC(=O)Nc2ccc3c(c2)OCO3)S(=O)(=O)c2ccccc2)c(OC)c1	-2.8	1.2	53.7*	29.5	-8.5	1.4
Cc1ccccc1-c1nnc2n1N=C(c1ccc(O)c(O)c1)CS2	/	1.2	/	/	-0.9	/
CCOC(=O)c1ccccc1Nc1cn(C(C)=O)c2ccccc12	-3.0	-3.4	-14.0	36.9	-7.8	-9.3
Cc1ccc2nc(SCc3nc4ccccc4c(=O)[nH]3)[nH]c2c1	-1.0	3.2	57.5*	-1.0	-6.0	-0.7
CC(=O)Nc1cc(-c2ccc(C(=O)N3CCOCC3)cc2)cn2c(-c3ccc(C(C)=O)cc3)cnc12	/	5.4	76.3*	1.5	0.1	0.3
Cc1csc(NC(=O)CSc2nnc(-c3ccncc3)o2)n1	-1.3	1.9	-6.0	14.8	16.6*	-1.1
COC(=O)C1CN(Cc2cn(Cc3ccc(Cl)cc3)nn2)CCS(=O)(=O)N1Cc1ccc(C)cc1 (centres undefined)	/	1.8	/	/	5.3	/
CCOC(=O)CC[C@@]1(C(=O)OCC)C[C@@H](CC(=O)NCc2cccc3ccccc23)C(=O)N2CCCC=C21	/	5.7	/	/	10.5	/
CCOC(=O)C1=C(COC(=O)c2cc(OC)c(OC)c(OC)c2)NC(=O)NC1C (centres undefined)	3.5	2.5	59.5*	14.2	-1.6	-1.9
CCCCNC(=O)c1onc(CSc2nc3ccccc3[nH]2)c1C(=O)NCCCC	-3.0	6.4	-7.2	8.0	-0.5	-0.6
O=C(Nc1ccc2c(c1)OCO2)OC1CCC12CCC(c1ccccc1)CC2 (centres undefined)	/	-0.6	/	/	2.4	/
CC(=O)Nc1cc(-c2cccc(NS(C)(=O)=O)c2)cn2c(-c3cccc(C(C)=O)c3)cnc12	/	0.0	78.1*	-8.3	-9.6	-2.2
Cc1sc2nc(CSCC(=O)N(CCC#N)c3ccccc3)[nH]c(=O)c2c1C	2.2	4.5	64.1*	15.1	5.6	-11.9
CCCCc1ccc(N=N/C(C(=O)Nc2ccccc2OC)=C(/C)O)cc1	-1.0	5.2	-4.7	/	-4.6	-12.7

High-throughput results deposited in PubChem by several laboratories.
